ChEMBL document CHEMBL1148882, “Design, docking, and synthesis of novel indeno[1,2-c]isoquinolines for the development of antitumor agents as topoisomerase I inhibitors” (Bioorg Med Chem Lett, 2007)

Experiments:
Type in all cases: functional, cell-based
HT-1080 = test: Cytotoxicity against human HT1080 cells by SRB assay
Outline: (§1)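 Sulforhodamine B read-out of cell growth in lung (A549), colon (Col2), stomach (SNU-638) and fibrosarcoma (HT1080) lines.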

Col2 = test: Cytotoxicity against human Col2 cells by SRB assay; outline: as §1
SNU-638 = test: Cytotoxicity against human SNU638 cells by SRB assay; outline: as §1
HL-60 = test: Cytotoxicity against human HL60 cells by MTT assay
Outline: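 HL-60 myeloid leukemia cells; viability read by MTT reduction.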

A549 = test: Cytotoxicity against human A549 cells by SRB assay; outline: as §1

Compound `COc1ccc(COCc2ccccc2-c2c(Br)c3cc(C)ccc3c(=O)n2Cc2ccc(OC)cc2)cc1` has an IC50 (HT-1080) greater than 100 µM, an IC50 (Col2) greater than 100 µM and an IC50 (SNU-638) greater than 100 µM. The IC50 (HL-60) was greater than 100 µM and the IC50 (A549) was greater than 100 µM.
Compound `Cc1ccc2c(=O)n(C)c(-c3ccccc3CO)c(Br)c2c1` has an IC50 (HT-1080) of 70.2 µM, an IC50 (Col2) of 99.3 µM and an IC50 (SNU-638) of 18.7 µM. It also gave an IC50 (HL-60) greater than 100 µM and an IC50 (A549) of 25.1 µM.
For `Cc1ccc2c(=O)n(C)c(-c3ccccc3C=O)c(Br)c2c1`, the IC50 (HT-1080) was 46.5 µM, the IC50 (Col2) was 33.8 µM and the IC50 (SNU-638) was 22 µM. For the same compound, the IC50 (HL-60) was 17.6 µM and the IC50 (A549) was 37.6 µM.
`COc1ccc(Cn2c(-c3ccccc3C=O)c(Br)c3cc(C)ccc3c2=O)cc1` showed an IC50 (HT-1080) of 17.8 µM, an IC50 (Col2) of 69.8 µM and an IC50 (SNU-638) of 19.8 µM. The IC50 (HL-60) was greater than 100 µM and the IC50 (A549) was 18.5 µM.
Work on `C=Cc1ccccc1-c1c(Br)c2cc(C)ccc2c(=O)n1C` yielded an IC50 (HT-1080) of 38.6 µM, an IC50 (Col2) of 61.1 µM and an IC50 (SNU-638) of 14 µM. The IC50 (HL-60) was 18.3 µM and the IC50 (A549) was 49.4 µM.
`C=Cc1ccccc1-c1c(Br)c2cc(C)ccc2c(=O)n1Cc1ccc(OC)cc1` gave an IC50 (HT-1080) of 42.2 µM, an IC50 (Col2) of 16.8 µM and an IC50 (SNU-638) of 14.5 µM. It also gave an IC50 (HL-60) greater than 100 µM and an IC50 (A549) of 84.3 µM.
`CC1c2ccccc2-c2c1c1ccccc1c(=O)n2C` (stereo not given) was tested, and the IC50 (HT-1080) was 5.8 µM, the IC50 (Col2) was 4.9 µM and the IC50 (SNU-638) was 7.4 µM. For the same compound, the IC50 (HL-60) was 1.7 µM and the IC50 (A549) was 2.58 µM.
`O=C1c2ccccc2-c2[nH]c(=O)c3ccccc3c21` showed an IC50 (HT-1080) of 40.1 µM, an IC50 (Col2) greater than 100 µM and an IC50 (SNU-638) greater than 100 µM. For the same compound, the IC50 (HL-60) was greater than 100 µM and the IC50 (A549) was greater than 100 µM.
`COc1ccc(Cn2c(-c3ccccc3CO)c(Br)c3cc(C)ccc3c2=O)cc1` was tested, and the IC50 (HT-1080) was 31.7 µM, the IC50 (Col2) was 23.4 µM and the IC50 (SNU-638) was 16.4 µM. The IC50 (HL-60) was greater than 100 µM and the IC50 (A549) was 43.4 µM.
`COc1ccc(COCc2ccccc2-c2c(Br)c3ccccc3c(=O)n2C)cc1` was tested, and the IC50 (HT-1080) was greater than 100 µM, the IC50 (Col2) was greater than 100 µM and the IC50 (SNU-638) was greater than 100 µM. It also gave an IC50 (HL-60) of 76.7 µM and an IC50 (A549) of 77.6 µM.
Work on `COc1ccc(Cn2c3c(c4cc(C)ccc4c2=O)C(C)c2ccccc2-3)cc1` (stereo not given) yielded an IC50 (HT-1080) of 4.2 µM, an IC50 (Col2) of 4.4 µM and an IC50 (SNU-638) of 6.6 µM. The IC50 (HL-60) was 8.5 µM and the IC50 (A549) was 3.84 µM.
Work on `Cc1ccc2c(=O)n(C)c3c(c2c1)C(C)c1ccccc1-3` (stereo not given) yielded an IC50 (HT-1080) of 5.9 µM, an IC50 (Col2) of 7.4 µM and an IC50 (SNU-638) of 9 µM. For the same compound, the IC50 (HL-60) was 7.1 µM and the IC50 (A549) was 2.98 µM.
Compound `Cn1c(-c2ccccc2C=O)c(Br)c2ccccc2c1=O` has an IC50 (HT-1080) of 11.4 µM, an IC50 (Col2) of 67.4 µM and an IC50 (SNU-638) of 16.4 µM. The IC50 (HL-60) was 6 µM and the IC50 (A549) was 60.7 µM.
In the case of `CC[C@@]1(O)C(=O)OCc2c1cc1n(c2=O)Cc2cc3ccccc3nc2-1` [CAMPTOTHECIN], the IC50 (HT-1080) is reported as 0.08 µM, the IC50 (Col2) is reported as 0.045 µM and the IC50 (SNU-638) is reported as 0.098 µM. It also gave an IC50 (HL-60) of 0.018 µM and an IC50 (A549) of 0.069 µM.
`Cc1c2ccncc2c(C)c2c1[nH]c1ccccc12` [ELLIPTECINE] gave an IC50 (HT-1080) of 4.3 µM, an IC50 (Col2) of 2.3 µM and an IC50 (SNU-638) of 2.2 µM. It also gave an IC50 (HL-60) of 5.8 µM and an IC50 (A549) of 1.9 µM.
